CendR NRP1 mod: NRP-1/CendR interaction modulation | FAM-RPARPAR peptide binding to NRP-1, fluorescence polarization | inhibition, % at 25 µM | O14786 | 360,000 compounds, 0.85% hits | AID 602438;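 active = inhibition or corrected inhibition above about 18%, plus a signal ratio from 0.5 to 1.5, limit read from the data, passing the limit was not always enough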
aDG glyco up: alpha-DG glycosylation activation. 360,000 compounds, 0.22% hits. activation, % at 10 µM. Pro5-aDG cells, alpha-DG glycosylation AlphaScreen (IIH6); 0% Pro5, 100% B10-LARGE cell signal;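 active = activation of at least 8% versus controls, or a plate z-score of at least 8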;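 also: Pro5 are CHO cells carrying HIG-tagged alpha-DG that lacks glycosylation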
Tn6 DDE FP: inhibitors of Tn6 peptide binding to human fibrin DD(E). 370,000 compounds, 0.21% hits. P02675. inhibition, % at 8.3 µM. Fibrin DD(E) TRITC-Tn6 fluorescence polarization displacement;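 active = inhibition above a per-campaign cutoff: mean of compounds within control limits plus 3 SD, cut at about 15% in these data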;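 also: 0% = median of all compound wells on the plate and 100% = blocking peptide control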
Target sequence (P02675 whole entry, looked up): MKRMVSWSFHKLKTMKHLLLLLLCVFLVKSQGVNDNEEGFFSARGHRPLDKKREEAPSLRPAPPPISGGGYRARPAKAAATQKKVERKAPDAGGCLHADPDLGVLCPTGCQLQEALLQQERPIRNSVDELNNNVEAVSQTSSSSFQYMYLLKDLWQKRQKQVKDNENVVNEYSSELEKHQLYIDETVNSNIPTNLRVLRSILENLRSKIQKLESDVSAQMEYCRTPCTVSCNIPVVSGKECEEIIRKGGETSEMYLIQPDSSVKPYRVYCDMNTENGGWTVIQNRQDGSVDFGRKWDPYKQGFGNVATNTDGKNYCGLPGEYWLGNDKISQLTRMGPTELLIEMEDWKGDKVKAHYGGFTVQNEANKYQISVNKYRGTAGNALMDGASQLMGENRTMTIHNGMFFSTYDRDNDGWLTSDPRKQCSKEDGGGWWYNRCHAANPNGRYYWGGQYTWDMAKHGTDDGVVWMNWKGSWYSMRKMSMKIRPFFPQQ
DDE Tn7 FP inh: DD(E)-Tn7 binding inhibition, primary FP screen | 370,000 compounds, 0.13% hits | FP displacement of FITC-Tn7 peptide from fibrin DD(E); 0% = median of compound wells per plate | inhibition, % at 8.3 µM | P02675 | AID 720508;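 active = inhibition above the mean of compounds falling within the control limits plus 3 SD of them, cut at about 14% in these data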;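 also: 0% = plate median of compound wells and 100% = 10 µM Aha-Tn7 peptide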
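Assay system: human fibrin DD(E). Input: DD(E) 2 µM final. Medium: Tris buffer with calcium and detergent, pH 7.8. Compound dosing: single point at 8.3 µM. Timing: 10 min plus 3 h, room temperature. Technique: fluorescence polarization of the labelled Tn7 tracer. Read-out: percent inhibition. Replicates: singlicate testing.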
Tn6 DDE ctr: counter-screen hit for Tn6 peptide-fibrin DD(E) binding disruption; TRITC-Tn6 fluorescence polarization displacement; 0% = median of compound wells, not DMSO; inhibition, % at 8.3 µM; 680 compounds, 2% hits; shares compounds with Tn6 DDE FP;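 active = inhibition above the mean of test compounds lying between the control limits plus 3 SD of those, cut at about 14% in these data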;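 also: 0% = median of compound wells and 100% = wells with Aha-Tn7 blocking peptide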
Tn6 DDE conf: confirmation of inhibitors of Tn6 binding to human fibrin DD(E) | shares compounds with Tn6 DDE FP | FP displacement of TRITC-Tn6 peptide from DD(E); 0% = per-plate median of test wells | inhibition, % at 8.3 µM | 680 compounds, 10% hits;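 active = inhibition above the mean of compounds lying within the control limits plus 3 SD, cut at about 16% in these data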;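 also: 100% = high control wells holding a competing inhibitor peptide at 10 µM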
The depositor's hits bear a star; x = no result shown. This is a sample that favours compounds with a hit; in the whole collection about 1.3% have one here.

SMILES | CendR NRP1 mod | aDG glyco up | Tn6 DDE FP | DDE Tn7 FP inh | Tn6 DDE ctr | Tn6 DDE conf
CC(=O)c1cccc(NC(=S)Nc2cccc3ccccc23)c1 | 6.5 | -0.1 | 3.6 | 1.5 | x | x
CCOC(=O)[C@@H](NC(=O)CC[C@H]1O[C@@H](n2ccc(=O)[nH]c2=O)[C@H](O)[C@@H]1O)C(C)C | 6.9 | 0.2 | 2.0 | 1.8 | x | x
O=S(=O)(c1ccc(F)cc1)N1CN(Cc2ccco2)c2nc3ccccc3nc21 | -70.1 | 0.5 | 36.3* | -1.7 | -6.5 | -3.2
Nc1ccc(N2CCOCC2)c(S(=O)(=O)Nc2ccccc2Cl)c1 | -13.0 | -0.2 | 17.9* | 4.9 | 6.4 | 4.0
C[C@@H]1CN([C@H](C)CO)C(=O)c2cc(NC(=O)Nc3ccccc3)ccc2O[C@@H](C)CCCCO[C@H]1CN(C)S(=O)(=O)c1ccc(F)cc1 | x | x | -3.6 | -1.2 | x | x
N#CC(C#N)=C1C=C2C=C(N3CCCCCC3)CCC2CC1 (configuration not stated) | 136.2 | -0.5 | 18.5* | -7.0 | 53.3* | 10.4
COc1ccc2c(c1)SCCC2=O | 5.7 | -0.2 | 4.7 | 3.1 | x | x
Cc1c(N=N/C(C(=O)Nc2ccccc2)=C(/O)c2ccccc2)c(=O)n(-c2ccccc2)n1C | -58.0 | -0.8 | 1.4 | -4.2 | x | x
O=c1c2cccnc2[nH]c(=S)n1CCCN1CCN(c2ccccc2F)CC1 | -2.1 | 0.1 | 17.4* | 6.9 | 1.4 | -0.8
CCOc1ccc(NC(=O)C(CC)NC(=O)c2ccccc2CO)cc1 (configuration not stated) | -2.9 | 0.1 | 19.9* | 0.8 | -3.1 | -6.4
CCN1CC=C2C(C1)C(c1ccc(Cl)s1)C(C#N)=C(N)C2(C#N)C#N (configuration not stated) | 50.2 | -0.1 | 15.8* | 3.1 | -1.5 | -2.8
CC1CCN(C(=O)COC(=O)Cc2c[nH]c3ccccc23)CC1 | 4.7 | -0.2 | 21.4* | 1.5 | 4.6 | -6.2
O=C(Nc1ccc(-c2nc3ccccc3[nH]2)cc1)c1ccco1 | -0.9 | 0.8 | x | x | x | x
COCCCNC(=O)CSc1nnc(-c2ccncc2)n1-c1ccc(OC)cc1 | x | x | 7.3 | -14.5 | x | x
CCOc1ccc(CCN2C(=S)N([C@@H](Cc3ccc(O)cc3)CN3CCC[C@@H]3CN3C(=S)NC[C@@H]3CC(C)C)C[C@@H]2Cc2ccc(O)cc2)cc1 | 15.2 | -0.6 | 15.6* | 0.2 | 0.1 | -6.3
COc1ccc(-c2ccc(N(C)C)cc2)cc1[C@H]1[C@H]2C=CC[C@@H](C)[C@@H]2C(=O)N1Cc1ccccc1 | 23.0 | -0.7 | 0.6 | -5.6 | x | x
COC(=O)CCC(=O)OC1(C)C(=O)C=C2C=C(C3CC3)N(C3CC3)C=C2C1=O (configuration not stated) | 13.6 | 0.2 | 9.5 | -0.8 | x | x
CCCCCCCCN1C(=O)[C@@H](CC(=O)NCCC(C)C)C[C@@]2(C(=O)OC)C1=C[C@H](C(C)(C)C)O[C@@H]2C | x | x | 15.9* | -4.6 | 2.3 | -3.8
CC(C)Oc1cccc(NC(=O)C2(C)CCN2C(C)C)c1 (configuration not stated) | -9.6 | -0.3 | -8.3 | -1.6 | x | x
CCOc1ccc(/C=C2\NCCc3cc(OCC)c(OCC)cc32)cc1OCC | x | x | -2.6 | 0.0 | x | x
Cc1nc2ccc(C(=O)N3CCN(C(=O)OCc4ccccc4)CC3)cc2n1C1CCCC1 | x | x | -3.5 | 9.5 | x | x
Cc1cc(Nc2ccc(OC(F)F)cc2)cc(=O)n1-c1ccc(OC(F)F)cc1 | x | x | 2.4 | -0.2 | x | x
N=c1c(C(=O)NC2CCCC2)cc2c(=O)n3ccccc3nc2n1CCN1CCOCC1 | -11.6 | 0.0 | 15.6* | -1.2 | 0.4 | -1.7
COc1ccc2noc3c2c1C(=O)c1ccccc1-3 | 133.0 | 0.1 | 52.3* | -5.6 | 53.3* | 14.5
Cc1ccccc1-n1c(C)nnc1SCC(=O)N(C)C1CCS(=O)(=O)C1 (configuration not stated) | 1.9 | -0.2 | 19.4* | 0.1 | -2.5 | -4.9
SMILES | CendR NRP1 mod | aDG glyco up | Tn6 DDE FP | DDE Tn7 FP inh | Tn6 DDE ctr | Tn6 DDE conf
CC(=O)C1=C(C)N(Cc2ccc(F)cc2)C(=S)NC1c1ccccc1 (configuration not stated) | x | x | -1.1 | -1.2 | x | x
CCCCN1C(=O)C(C(=O)OCc2ccccc2)CC2=C1CCCC2=O (configuration not stated) | -8.2 | 1.1 | 21.3* | -20.4 | -1.8 | -4.6
CCCCCCCCCCCNC(=O)c1ccoc1C | -7.9 | 0.4 | 17.5* | 0.4 | 9.1 | 2.9
O=C(CN1CCN(C/C=C/c2ccccc2)CC1)NCc1ccccc1 | -4.7 | -0.2 | -4.3 | -5.0 | x | x
CN1CC(c2ccccc2Cl)C2(COc3ccccc3C2=O)C12C(=O)Nc1ccccc12 (configuration not stated) | 10.5 | 0.1 | -14.6 | -2.5 | x | x
O=C1C=C(c2ccccc2)CO1 | -14.2 | 0.0 | -0.3 | -2.6 | x | x
CC(NC(=O)C(NC(=O)OCc1ccccc1)C(C)O)C(=O)OCc1ccccc1 (configuration not stated) | x | x | 4.7 | -0.5 | x | x
NS(=O)(=O)c1ccc(NC(=O)CSc2nnc(-c3cccs3)o2)cc1 | x | x | 7.9 | 1.7 | x | x
CC(=O)C1=CCN(C)CC1 | x | x | -1.8 | 0.5 | x | x
O=C1C=CC(=O)c2c(O)c(N3CCN(CCO)CC3)c(Cl)c(O)c21 | 55.2* | -0.4 | 39.8* | -6.1 | -4.2 | 9.5
CC(OC(=O)CCNS(=O)(=O)c1ccccc1)C(=O)Nc1ccc(S(=O)(=O)N2CCCCC2)cc1 (configuration not stated) | 2.8 | -0.1 | 3.9 | -9.9 | x | x
CCCCC(=Nc1ccc(N)cc1)C1=C(O)C(C(=O)OC)C(C)(C)CC1=O (configuration not stated) | 3.1 | 1.1 | 120.6* | 3.6 | -4.3 | 8.9
COc1ccc(-c2noc(C(=O)NCc3ccccc3Cl)n2)cc1OC | -0.4 | 0.4 | -5.5 | 2.6 | x | x
COCCn1c(C)cc(C2=NNC(=Nc3ccccc3)SC2)c1C | -5.8 | -0.1 | 16.9* | -1.2 | 5.8 | -7.2
Cc1nn(-c2ccccc2)cc1C(c1c(N)[nH]c(=S)[nH]c1=O)c1c(N)[nH]c(=S)[nH]c1=O | -42.6 | -0.1 | 15.4* | 1.1 | -7.1 | -28.1
CCn1c(=S)sc2c(=O)n(-c3ccccc3)c(=S)[nH]c21 | -2.7 | -0.2 | 17.9* | 4.1 | 7.5 | -15.4
Cc1cc(C(=O)COC(=O)c2ccc3c(c2)NC(=O)CS3)c(C)n1CC1CCCO1 (configuration not stated) | -8.2 | 0.4 | 1.7 | -3.6 | x | x
Cc1nc2ccc(N)cc2s1 | 3.6 | 0.0 | 15.3* | -1.8 | -5.2 | -8.7
O=C(/C=C/c1ccc2c(c1)OCCO2)N1CCN(c2ccc(F)cc2)CC1 | 13.1 | 0.0 | 2.1 | 9.2 | x | x
Nc1ccc(O)c2c1C(=O)c1ccccc1C2=O | 33.9* | -0.2 | 130.0* | 2.0 | 7.5 | 102.5*
CCCC1CCC2(CC1)CCC2OC(=O)Nc1ccc2c(c1)OCO2 (configuration not stated) | x | x | -0.4 | -6.6 | x | x
COc1ccccc1C(C)NCC(=O)NC(=O)NCc1ccco1 (configuration not stated) | -5.4 | 0.1 | 56.9* | 3.9 | -4.9 | -7.9
COCCN(CC1CCCN(C2Cc3ccccc3C2)C1)C(=O)c1ccc(C(C)=O)cc1 (configuration not stated) | 3.9 | 0.1 | 15.9* | 4.8 | -1.7 | -3.1

Assay outcomes as filed in PubChem BioAssay.
